In ChEMBL document CHEMBL1275591, “Cellular pharmacodynamics of the novel biaryloxazolidinone radezolid: studies with infected phagocytic and nonphagocytic cells, using Staphylococcus aureus, Staphylococcus epidermidis, Listeria monocytogenes, and Legionella pneumophila” (Antimicrob Agents Chemother, 2010):
Values after ≈ are worked out from the molar mass of the structure shown.

Assays:
Staphylococcus aureus [1] = test: Antimicrobial activity against linezolid-susceptible Staphylococcus aureus NRS18 infected in THP1 cells assessed as log reduction in bacterial count after 24 hrs; assay type: functional, THP-1
Outline: (§1)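 Bacteria were phagocytosed by human THP-1 macrophage-like cells, then exposed to a range of drug concentrations for a fixed time: 24 h for S. aureus, S. epidermidis and L. monocytogenes, 48 h for L. pneumophila. Change in CFU versus the initial inoculum was fitted with a sigmoidal curve to give Emin, Emax (relative maximal efficacy), EC50 and static concentration (Cs).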

Staphylococcus aureus [2] = test: Antimicrobial activity against linezolid-susceptible Staphylococcus aureus SA040 infected in THP1 cells assessed as log reduction in bacterial count after 24 hrs; assay type: functional, THP-1; outline: as §1
Listeria monocytogenes [3] = test: Bacteriostatic activity against Listeria monocytogenes EGD infected in THP1 cells after 24 hrs; assay type: functional, THP-1; outline: as §1
Staphylococcus aureus [4] = test: Bacteriostatic activity against linezolid-susceptible Staphylococcus aureus SA040 infected in THP1 cells after 24 hrs; assay type: functional, THP-1
Outline: (§2)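 Human THP-1 myelomonocytic (macrophage-like) cells infected with S. aureus, then exposed 24 h to a range of antibiotic concentrations. CFU change was measured against the initial inoculum. A sigmoidal dose-response curve was fitted to give Emin, Emax and EC50, and the apparent static concentration (Cs) was taken from the fit.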

[5] = tested on: Staphylococcus epidermidis; test: Antimicrobial activity against Staphylococcus epidermidis SA362 after 24 hrs; assay type: functional; details: SA362, 24 h
Staphylococcus aureus [6] = test: Bacteriostatic activity against linezolid-susceptible Staphylococcus aureus SA238 infected in THP1 cells at pH 7.4 after 24 hrs; assay type: functional, THP-1
Staphylococcus aureus [7] = test: Bacteriostatic activity against linezolid-susceptible Staphylococcus aureus SA238 infected in THP1 cells at pH 5.5 after 24 hrs; assay type: functional, THP-1
Staphylococcus aureus [8] = test: Bacteriostatic activity against linezolid-resistant Staphylococcus aureus SA040L infected in THP1 cells after 24 hrs; assay type: functional, THP-1; outline: as §2
Staphylococcus aureus [9] = test: Bacteriostatic activity against linezolid-susceptible Staphylococcus aureus ATCC 25923 infected in THP1 cells after 24 hrs; assay type: functional, THP-1; outline: as §2
Staphylococcus aureus [10] = test: Bacteriostatic activity against linezolid-susceptible Staphylococcus aureus NRS384 infected in THP1 cells after 24 hrs; assay type: functional, THP-1; outline: as §2
Staphylococcus aureus [11] = test: Antimicrobial activity against linezolid-susceptible Staphylococcus aureus SA238 infected in THP1 cells assessed as log reduction in bacterial count after 24 hrs; assay type: functional, THP-1; outline: as §1
Staphylococcus aureus [12] = test: Antimicrobial activity against linezolid-susceptible Staphylococcus aureus NRS384 infected in THP1 cells after 24 hrs; assay type: functional, organism-based; details: NRS384, THP-1, 24 h; outline: as §1
Staphylococcus aureus [13] = test: Antimicrobial activity against linezolid-susceptible Staphylococcus aureus ATCC 33591 infected in THP1 cells assessed as log reduction in bacterial count after 24 hrs; assay type: functional, THP-1; outline: as §1
Listeria monocytogenes [14] = test: Antimicrobial activity against Listeria monocytogenes infected in THP1 cells after 24 hrs; assay type: functional, organism-based; details: THP-1, 24 h; outline: as §1
Staphylococcus aureus [15] = test: Antimicrobial activity against hospital acquired methicillin-resistant, vancomycin resistant Staphylococcus aureus VRS2 after 24 hrs; assay type: functional; details: VRS2, 24 h
Staphylococcus aureus [16] = test: Antimicrobial activity against linezolid-susceptible Staphylococcus aureus SA238 infected in THP1 cells at pH 7.4 after 24 hrs; assay type: functional, organism-based; details: SA238, THP-1, 24 h
Staphylococcus aureus [17] = test: Antimicrobial activity against linezolid-susceptible Staphylococcus aureus ATCC 25923 infected in THP1 cells assessed as log reduction in bacterial count after 24 hrs; assay type: functional, THP-1; outline: as §1
Staphylococcus aureus [18] = test: Antimicrobial activity against linezolid-susceptible Staphylococcus aureus NRS384 infected in THP1 cells assessed as log reduction in bacterial count after 24 hrs; assay type: functional, THP-1; outline: as §1
Staphylococcus aureus [19] = test: Bacteriostatic activity against linezolid-susceptible Staphylococcus aureus NRS18 infected in THP1 cells after 24 hrs; assay type: functional, THP-1; outline: as §2
Staphylococcus aureus [20] = test: Antimicrobial activity against linezolid-susceptible Staphylococcus aureus SA040 infected in THP1 cells after 24 hrs; assay type: functional, organism-based; details: SA040, THP-1, 24 h; outline: as §1
[21] = tested on: Staphylococcus epidermidis; test: Bacteriostatic activity against Staphylococcus epidermidis infected in THP1 cells after 24 hrs; assay type: functional, THP-1; outline: as §1
Staphylococcus aureus [22] = test: Bacteriostatic activity against linezolid-susceptible Staphylococcus aureus SA238 infected in THP1 cells after 24 hrs; assay type: functional, THP-1; outline: as §2
Staphylococcus aureus [23] = test: Antimicrobial activity against linezolid resistant methicillin-susceptible Staphylococcus aureus SA040L after 24 hrs; assay type: functional
Listeria monocytogenes [24] = test: Antimicrobial activity against Listeria monocytogenes EGD after 24 hrs; assay type: functional
Legionella pneumophila [25] = test: Antimicrobial activity against Legionella pneumophila ATCC 33153 after 48 hrs; assay type: functional; details: ATCC 33153, 48 h
Staphylococcus aureus [26] = test: Antimicrobial activity against linezolid-resistant Staphylococcus aureus SA040L infected in THP1 cells after 24 hrs; assay type: functional, organism-based; details: THP-1, 24 h; outline: as §1
Staphylococcus aureus [27] = test: Bacteriostatic activity against linezolid-susceptible Staphylococcus aureus SA238 after 24 hrs; assay type: functional
Outline: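 Extracellular concentration-response in Mueller-Hinton broth over 24 h. Change in CFU was fitted to a sigmoidal function, and the apparent static concentration (Cs) was derived from the fit.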

Legionella pneumophila [28] = test: Antimicrobial activity against Legionella pneumophila ATCC 33153 infected in THP1 cells after 48hrs; assay type: functional, organism-based; details: ATCC 33153, THP-1, 48 h; outline: as §1
Staphylococcus aureus [29] = test: Antimicrobial activity against linezolid-resistant Staphylococcus aureus SA238L infected in THP1 cells after 24 hrs; assay type: functional, organism-based; details: THP-1, 24 h; outline: as §1
Staphylococcus aureus [30] = test: Antimicrobial activity against linezolid-susceptible Staphylococcus aureus ATCC 25923 infected in THP1 cells after 24 hrs; assay type: functional, organism-based; details: ATCC 25923, THP-1, 24 h; outline: as §1
Staphylococcus aureus [31] = test: Bacteriostatic activity against linezolid-susceptible Staphylococcus aureus ATCC 33591 infected in THP1 cells after 24 hrs; assay type: functional, THP-1; outline: as §2
Staphylococcus aureus [32] = test: Antimicrobial activity against linezolid-susceptible Staphylococcus aureus ATCC 33591 infected in THP1 cells after 24 hrs; assay type: functional, organism-based; details: ATCC 33591, THP-1, 24 h; outline: as §1
Staphylococcus aureus [33] = test: Antimicrobial activity against linezolid-resistant Staphylococcus aureus SA238L infected in THP1 cells assessed as log reduction in bacterial count after 24 hrs; assay type: functional, THP-1; outline: as §1
Staphylococcus aureus [34] = test: Antimicrobial activity against linezolid-susceptible Staphylococcus aureus NRS18 infected in THP1 cells after 24 hrs; assay type: functional, organism-based; details: NRS18, THP-1, 24 h; outline: as §1
Staphylococcus aureus [35] = test: Antimicrobial activity against linezolid-susceptible Staphylococcus aureus SA238 infected in THP-1 cells at pH 5.5 after 24 hrs; assay type: functional, organism-based; details: SA238, THP-1, 24 h
Legionella pneumophila [36] = test: Bacteriostatic activity against Legionella pneumophila ATCC 33153 infected in THP1 cells after 48hrs; assay type: functional, THP-1; outline: as §1
Staphylococcus aureus [37] = test: Antimicrobial activity against Linezolid resistant hospital acquired methicillin-resistant Staphylococcus aureus SA238L after 24 hrs; assay type: functional
Staphylococcus aureus [38] = test: Antimicrobial activity against hospital acquired methicillin-resistant, vancomycin resistant Staphylococcus aureus VRS1 after 24 hrs; assay type: functional; details: VRS1, 24 h
Staphylococcus aureus [39] = test: Bacteriostatic activity against Staphylococcus aureus infected in THP1 cells after 24 hrs; assay type: functional, THP-1; outline: as §1
Staphylococcus aureus [40] = test: Antimicrobial activity against Staphylococcus aureus infected in THP1 cells after 24 hrs; assay type: functional, organism-based; details: THP-1, 24 h; outline: as §1
Staphylococcus aureus [41] = test: Antimicrobial activity against linezolid-susceptible Staphylococcus aureus SA238 after 24 hrs; assay type: functional, organism-based; details: SA238, 24 h
[42] = tested on: Staphylococcus epidermidis; test: Antimicrobial activity against Staphylococcus epidermidis infected in THP1 cells after 24 hrs; assay type: functional, organism-based; details: THP-1, 24 h; outline: as §1
Staphylococcus aureus [43] = test: Bacteriostatic activity against linezolid-resistant Staphylococcus aureus SA238L infected in THP1 cells after 24 hrs; assay type: functional, THP-1; outline: as §2
Staphylococcus aureus [44] = test: Antimicrobial activity against hospital acquired methicillin-resistant Staphylococcus aureus ATCC 33591 after 24 hrs; assay type: functional; details: ATCC 33591, 24 h
Staphylococcus aureus [45] = test: Antimicrobial activity against linezolid-resistant Staphylococcus aureus SA040L infected in THP1 cells assessed as log reduction in bacterial count after 24 hrs; assay type: functional, THP-1; outline: as §1
Staphylococcus aureus [46] = test: Antimicrobial activity against linezolid-susceptible Staphylococcus aureus SA238 infected in THP1 cells after 24 hrs; assay type: functional, organism-based; details: SA238, THP-1, 24 h; outline: as §1

Structure (SMILES): CC(=O)NC[C@H]1CN(c2ccc(N3CCOCC3)c(F)c2)C(=O)O1 [LINEZOLID]
- log10cfu (Staphylococcus aureus [1]): -0.69
- log10cfu (Staphylococcus aureus [2]): -0.91
- Activity (Listeria monocytogenes [3]): 5.47 mg/L
- Activity (Staphylococcus aureus [4]): 1.59 mg/L
- MIC [5]: 1 µg/mL (≈ 2.96 µM)
- Activity (Staphylococcus aureus [6]): 2.26 mg/L
- Activity (Staphylococcus aureus [7]): 1.09 mg/L
- Activity (Staphylococcus aureus [8]): 10.15 mg/L
- Activity (Staphylococcus aureus [9]): 4.27 mg/L
- Activity (Staphylococcus aureus [10]): 2.3 mg/L
- log10cfu (Staphylococcus aureus [11]): -0.42
- EC50 (Staphylococcus aureus [12]): 0.4 µg/mL (≈ 1.19 µM)
- log10cfu (Staphylococcus aureus [13]): -0.39
- EC50 (Listeria monocytogenes [14]): 0.62 µg/mL (≈ 1.84 µM)
- MIC (Staphylococcus aureus [15]): 1 µg/mL (≈ 2.96 µM)
- EC50 (Staphylococcus aureus [16]): 0.35 µg/mL (≈ 1.04 µM)
- log10cfu (Staphylococcus aureus [17]): -0.37
- log10cfu (Staphylococcus aureus [18]): -0.41
- Activity (Staphylococcus aureus [19]): 2.77 mg/L
- EC50 (Staphylococcus aureus [20]): 0.63 µg/mL (≈ 1.87 µM)
- Activity [21]: 0.49 mg/L
- Activity (Staphylococcus aureus [22]): 4.55 mg/L
- MIC (Staphylococcus aureus [23]): 16 µg/mL (≈ 47.4 µM)
- MIC (Listeria monocytogenes [24]): 1 µg/mL (≈ 2.96 µM)
- MIC (Legionella pneumophila [25]): 4 µg/mL (≈ 11.9 µM)
- EC50 (Staphylococcus aureus [26]): 2.78 µg/mL (≈ 8.24 µM)
- Activity (Staphylococcus aureus [27]): 4.55 mg/L
- EC50 (Legionella pneumophila [28]): 8.45 µg/mL (≈ 25 µM)
- EC50 (Staphylococcus aureus [29]): 0.29 µg/mL (≈ 0.86 µM)
- EC50 (Staphylococcus aureus [30]): 0.63 µg/mL (≈ 1.87 µM)
- Activity (Staphylococcus aureus [31]): 2.95 mg/L
- EC50 (Staphylococcus aureus [32]): 0.47 µg/mL (≈ 1.39 µM)
- log10cfu (Staphylococcus aureus [33]): 0.27
- EC50 (Staphylococcus aureus [34]): 0.84 µg/mL (≈ 2.49 µM)
- EC50 (Staphylococcus aureus [35]): 0.18 µg/mL (≈ 0.534 µM)
- Activity (Legionella pneumophila [36]): 5.14 mg/L
- MIC (Staphylococcus aureus [37]): 16 µg/mL (≈ 47.4 µM)
- MIC (Staphylococcus aureus [38]): 1 µg/mL (≈ 2.96 µM)
- Activity (Staphylococcus aureus [39]): 4.27 mg/L
- EC50 (Staphylococcus aureus [40]): 0.63 µg/mL (≈ 1.87 µM)
- EC50 (Staphylococcus aureus [41]): 0.7 µg/mL (≈ 2.07 µM)
- EC50 [42]: 2.99 µg/mL (≈ 8.86 µM)
- Activity (Staphylococcus aureus [43]): >100 mg/L
- MIC (Staphylococcus aureus [44]): 1 µg/mL (≈ 2.96 µM)
- log10cfu (Staphylococcus aureus [45]): -0.69
- EC50 (Staphylococcus aureus [46]): 0.7 µg/mL (≈ 2.07 µM)
